Test results from the RNAGym collection of RNA variant scans (doi:10.1126/science.aae0568).
Variants at the floor of the assay were thinned out.

B1: tRNA (parent)
chain: GUUCCGUUGGCGUAAUGGUAACGCGUCUCCCUCCUAAGGAGAAGACUGCGGGUUCGAGUCCCGUACGGAACG

Variants of: B1
Assay: yeast fitness relative to wild type (ratio to wild type); higher = fitter; tRNA-Arg(CCU), competitive growth, 37 C, YPD
Summary of the method: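 Gene amplicons from the start population and from each of six end populations were read by 100-nucleotide paired-end sequencing. Those end populations came from pooled Saccharomyces cerevisiae strains carrying tRNA-Arg(CCU) gene variants at the native locus, competed in YPD at 37°C for 24 hours. Fitness relative to wild type was worked out from changes in genotype frequencies. Genotypes needed ≥ 100 starting reads, and estimates < 0.5 were set to 0.5.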
For GUUCCGAUGGCGUAAUGGUAACGCGUCUCCCUCCUAAGGAGAAGAGUGCGGGUUCGAGUCCCGUACGGCACG [U7A C46G A69C], the yeast fitness was 0.607.
With GUUCCGAUGGCGUAAUGGUAACGCGUCUCCCUCCUAAGGAGAAGACUGCGGGUUGGAGUCCCGUACGGAACG [U7A C55G] the yeast fitness was no more than 0.5.
Work on GUUCCGAUAGCGGAAUGGUAACGCGUCUCCCUCCUAAGGAGAAGACUGCGGGUUCAAGUCCCGUACGGAACG [U7A G9A U13G G56A] yielded a yeast fitness of no more than 0.5.
Variant GUUCCGAUAGCGAAAUGGUAACGCGUCUCCCUCCUAAGGAGAAGACUGCGGGUUCGAGUCCCGUACGGAUCG [U7A G9A U13A A70U] has a yeast fitness of no more than 0.5.
Variant GUUCCGAUGGCGUAAUGGUAACGCGUCUCCCUCCUAAGGAGAAGAGUGCGGGUUCGAGUCCCGUUCGGAACG [U7A C46G A65U] has a yeast fitness of 0.686.
Variant GUUCCGAUGGCGUAAUGGUAACGCGUCUCCCUCCUAAGGAGAAGAGUGCGGGUUCGAGUCCCGUCCGGAACG [U7A C46G A65C] has a yeast fitness of 0.848.
In the case of GUUCCGAUCACGUAAUGGUAACGCGUCUCUCUCGUAAGGAGAAGACUGCGGGUUCGAGUCCCGUACGCAACG [U7A G9C G10A C30U C34G G68C], the yeast fitness is reported as no more than 0.5.
Work on GUUCCGAUGGCGUAAUGGUAACGCGUCUCCCUCCUAAGGAGAAGACUGCGGGUUCGAGUCCUGUACGGAACG [U7A C62U] yielded a yeast fitness of 0.888.
Work on GUUCCGAUGGCGUAAUGGUAACGCGUCUCCCUCAUAAGGAGAAGAUUGCGGGUUCGAGUCCCGUACGGAACG [U7A C34A C46U] yielded a yeast fitness of no more than 0.5.
Work on GUUCCGAUGGCGUAAUGGUAACGCGUCUCCCUCCUAAGGAGAAGACUGAGGGUUCAAGUCCCGUACGGAACG [U7A C49A G56A] yielded a yeast fitness of 0.594.
For GUUCCGAUGGCGUAAUGGUAACGCGUCUCCCUCCUAAGGAGAAGACUGGGGGUUCGAGUCCCGUAAGGAACG [U7A C49G C66A], the yeast fitness was no more than 0.5.
Work on GUUCCGAUGGCGUAAUGGUAACGCGUCUCCCUCCUAAGGAGAAGACUGUGGGUUCGAGCCCGGUACGGAACG [U7A C49U U59C C62G] yielded a yeast fitness of no more than 0.5.
For GUUCCGAUCGCGUAAUCGUAACGCGUCUCCCUCCUAAGGAGAAGAAUGCGGGUUCGAGUCCCGUACGCAACG [U7A G9C G17C C46A G68C], the yeast fitness was no more than 0.5.
With GUUCCGAUCGCGUAAUCGUAACGCGUCUCCCUCCUAAGGAGAAGACUGUGGGUUCGAGUCCGGUACGGAACG [U7A G9C G17C C49U C62G] the yeast fitness was no more than 0.5.
Variant GUUCCGAUCGCGUAAUCGUAACGCGUCUCCCUCCUAAGGAGAAGACUGCGGGUUCGAGUCUCGUACGCAACG [U7A G9C G17C C61U G68C] has a yeast fitness of no more than 0.5.
GUUCCGAUGGCGUAAUGGUAACGCGUCUCCCUCCUAAGGAGAAGAGUGCGAGUUCGAGUCCCGUCCGGAACG [U7A C46G G51A A65C] gave a yeast fitness of no more than 0.5.
GUUCCGAUCGCGUAAUCGUAACGCGUCUCCCUCCUAAGGAGAAGACUACGGGUUCGAGUCCCGUACGGAACG [U7A G9C G17C G48A] showed a yeast fitness of 0.525.
Variant GUUCCGAUGGCGUAAUGGUAACGCGUCUCCCUCCUAAGGAGAAGACUGCGGGUUUGAGUCCCGUACCGAACG [U7A C55U G67C] has a yeast fitness of no more than 0.5.
Work on GUUCCGAUGGCGUAAUGGUAACGCGUCUCCCUCCUAAGGAGAAGAGUGCGGGUUCGAGUCCCGUACGGAACG [U7A C46G] yielded a yeast fitness of 0.787.
Work on GUUCCGAUCGCGUAAUCGUAACGCGUCUCCCUCCUAAGGUGAAGACUGCGGGUUCGAGUCCCGUCCGGAACG [U7A G9C G17C A40U A65C] yielded a yeast fitness of no more than 0.5.
Variant GUUCCGAUAGCGAAAUGGUAACGCGUCUCCCUCCUAAGGAGAAGACUGCGGGUUCAAGUCCCGUACGGAACG [U7A G9A U13A G56A] has a yeast fitness of 0.535.
For GUUCCGAUGGCGUAAUGGUAACGCGUCUCCCUCCUAAGGAGAAGACUGCGGGUUCGAGUGCCGUACGGGACG [U7A C60G A69G], the yeast fitness was 0.588.
In the case of GUUCCGAUGGCGUAAUGGUAACGCGUCUCCCUCCUAAGGAGAAGACUGUGGGUUCGAGUCCGGUACGGAACG [U7A C49U C62G], the yeast fitness is reported as 0.603.
Variant GUUCCGAUGGCGUAAUGGUAACGCGUCUCCCUCGUAAGGAGAAGACUGCGGGUUCGAGUCCAGUACGGAACG [U7A C34G C62A] has a yeast fitness of 0.696.
Variant GUUCCGAUGGCGUAAUGGUAACGCGUCUCCCUCCUAAGGAGAAGACUGCGGGUUCGAGUCGCGUACGGAACG [U7A C61G] has a yeast fitness of 0.563.
Variant GUUCCGAUCGCGUAAUGGUAACGCGUCUCUCUCGUAGGGAGAAGACUGCGGGUUCGAGUCCCGUACGCAACG [U7A G9C C30U C34G A37G G68C] has a yeast fitness of no more than 0.5.
Work on GUUCCGAUGGCGUAAUGGUAACGCGUCUCCCUCUUAAGGAGAAGACUGCGGGUUGGAGUCCCGUACGGAACG [U7A C34U C55G] yielded a yeast fitness of no more than 0.5.
Work on GUUCCGAUGGCGUAAUGGUAACGCGUCUCCCUCCUAAGGAGAAGACUGCGGGUUCGAGUUCCGUACGGAACG [U7A C60U] yielded a yeast fitness of 0.652.
With GUUCCGAUGGCGUAAUGGUAACGCGUCUCCCUCCUAAGGAGAAGACUGCGGGUUCGAGUGCCGUACGGAACG [U7A C60G] the yeast fitness was 0.561.
GUUCCGAUCGCGUAAUGGUAACGCGUCUCUCUCGUAAGGAGAAGACUGCGGGUUCGAGUCCCGUACGGAACG [U7A G9C C30U C34G] gave a yeast fitness of no more than 0.5.
Variant GUUCCGAUGGCGUAAUGGUAACGCGUCUCCCUCCUAAGGAGAAGACUGGGGGUUCGAGUCCCGUACGGAACG [U7A C49G] has a yeast fitness of 0.779.
Work on GUUCCGAUGGCGUAAUGGUAACGCGUCUCCCUCCUAAGGAGAAGACUGAGGGUUCGAGUCCCGUACGGAACG [U7A C49A] yielded a yeast fitness of 0.634.
GUUCCGAUGGCGUAAUGGUAACGCGUCUCCCUCCUAAGGAGAAGACUGCGGGUUUGAGUCCCGUGCGGAACG [U7A C55U A65G] gave a yeast fitness of no more than 0.5.
In the case of GUUCCGAUGGCGUAAUGGUAACGCGUCUCCCUCGUAAGGCGAAGACUGCGGGUUCGUGUCCCGUACGGAACG [U7A C34G A40C A57U], the yeast fitness is reported as no more than 0.5.
Variant GUUCCGAUGGCGUAAUGGUAACGCGUCUCCCUCCUAAGGAGAAGACUGCGGGUUCGAGUCCCGUAGGGAACG [U7A C66G] has a yeast fitness of 0.62.
For GUUCCGAUGGCGUAAUGGUAACGCGUCUCCCUCCUAAGGAGAAGACUGGCGGUUCGAGUCCUGUACGGAACG [U7A C49G G50C C62U], the yeast fitness was no more than 0.5.
Work on GUUCCGAUGGCGUAAUGGUAACGCGUCUCCCUCCUAAGGAGAAGACUGCGGGUUCGAGUGCCGUACCGAACG [U7A C60G G67C] yielded a yeast fitness of no more than 0.5.
Work on GUUCCGAUCGCGUAAUCGUAACGCGUCUCCCUCCUAAGGAGAUGACUACGGGUUCGAGUCCCGUACGGAACG [U7A G9C G17C A43U G48A] yielded a yeast fitness of no more than 0.5.
